Results from ChEMBL document CHEMBL1144182, “Antimicrobial and cytotoxic arylazoenamines. Part III: antiviral activity of selected classes of arylazoenamines” (Bioorg Med Chem, 2008).
The source made the active and inactive calls. How the calls were made is not given here.

Tests used:
[1] = tested on: Vesicular stomatitis virus; assay: Antiviral activity against VSV infected in Vero76 cells assessed as reduction in virus plaque formation after 4 days by MTT assay; type: functional, organism-based; settings: Vero 76
Vaccinia virus = assay: Antiviral activity against VV infected in Vero76 cells assessed as reduction in virus plaque formation after 4 days by MTT assay; type: functional, organism-based; settings: Orthopoxvirus vaccinia; Vero 76
[2] = tested on: Bovine viral diarrhea virus 1; assay: Antiviral activity against BVDV infected in MDBK cells assessed as protection against virus-induced cytopathogenicity after 4 days by MTT assay; type: functional, organism-based; settings: Bovine viral diarrhea virus isolates and strains, 96 h
Summary of the method: (§1)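 MDBK (BVDV) or BHK-21 (YFV) cells were seeded at 3 × 10^4 or 5 × 10^4 cells/well respectively and grown overnight to confluent monolayers at 37 °C in 5% CO2. Monolayers were infected at m.o.i. 0.01 in serum-free medium. After 1 h, MEM Earle's with 1% FCS was added, with or without serial compound dilutions. After 3–4 days at 37 °C, viability was read by MTT. EC50 was taken as 50% protection from virus-induced cytopathogenicity.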

[3] = Cytotoxicity against mock-infected african green monkey Vero76 cells assessed as reduction in cell viability after 96 hrs by MTT assay; type: cell-based, Vero; settings: chlorocebus sabaeus
[4] = Cytotoxicity against mock-infected human MT4 cells assessed as reduction in cell viability after 96 hrs by MTT assay; type: cell-based
Summary of the method: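 Exponentially growing MT-4 cells seeded at 1 × 10^5 cells/mL in RPMI-1640 with 10% FCS, penicillin and streptomycin, with or without serial compound dilutions. Incubated at 37 °C, 5% CO2; viability read by MTT after 96 h. CC50 is the concentration reducing mock-infected cell viability by 50%.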

Coxsackievirus B2 = assay: Antiviral activity against CVB2 infected in Vero76 cells assessed as reduction in virus plaque formation after 4 days by MTT assay; type: functional, organism-based; settings: Enterovirus B, Vero 76, 96 h
[5] = Cytotoxicity against mock-infected BHK cells assessed as reduction in cell viability after 96 hrs by MTT assay; type: cell-based, Mesocricetus auratus; settings: hamster
Summary of the method: (§2)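 Cytotoxicity run in parallel with the antiviral assays. MDBK seeded at 6 × 10^5 and BHK at 1 × 10^6 cells/mL in maintenance medium with or without serial compound dilutions. Incubated 48–96 h at 37 °C, 5% CO2, then viability read by MTT. CC50 is the concentration reducing mock-infected cell viability by 50%.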

[6] = tested on: Respiratory syncytial virus; assay: Antiviral activity against RSV infected in Vero76 cells assessed as reduction in virus plaque formation after 4 days by MTT assay; type: functional, organism-based; settings: human respiratory syncytial virus, Vero 76, 96 h
[7] = Cytotoxicity against mock-infected MDBK cells assessed as reduction in cell viability after 96 hrs by MTT assay; type: cell-based, Bos taurus; settings: cattle; summary of the method: as §2
[8] = tested on: Human immunodeficiency virus 1; assay: Antiviral activity against HIV1 infected in MT4 cells assessed as virus-induced cytopathogenicity after 4 days; type: functional, organism-based
Poliovirus 1 = assay: Antiviral activity against Sb1 virus infected in Vero76 cells assessed as reduction in virus plaque formation after 4 days by MTT assay; type: functional, organism-based; settings: Enterovirus C, Sabin, Vero 76, 96 h
Yellow fever virus = assay: Antiviral activity against YFV infected in BHK21 cells assessed as protection against virus-induced cytopathogenicity after 4 days by MTT assay; type: functional, organism-based; settings: BHK-21, 96 h; summary of the method: as §1

For `COc1ccc(N2CCN(/C=C/N=N/c3ccccc3)CC2)cc1`, the Activity [1] was “inactive”, the Activity (Vaccinia virus) was “inactive” and the EC50 [2] was over 19 µM. It also gave a CC50 at 96 h [3] of 38 µM, a CC50 at 96 h [4] of 29 µM and an EC50 (Coxsackievirus B2) of 5 µM. For the same molecule, the CC50 at 96 h [5] was 46 µM, the EC50 [6] was 6 µM and the CC50 at 96 h [7] was 19 µM. For the same molecule, the Activity [8] was “inactive”, the EC50 (Poliovirus 1) was over 38 µM and the EC50 (Yellow fever virus) was over 46 µM.
For `O=[N+]([O-])c1ccc(/N=N\C2=C3CCCCN3CCC2)cc1`, the Activity [1] was “inactive”, the Activity (Vaccinia virus) was “inactive” and the EC50 [2] was 86 µM. The CC50 at 96 h [3] was 100 µM, the CC50 at 96 h [4] was 91 µM and the EC50 (Coxsackievirus B2) was 26 µM. It also gave a CC50 at 96 h [5] of over 100 µM, an EC50 [6] of over 100 µM and a CC50 at 96 h [7] of over 100 µM. The Activity [8] was “inactive”, the EC50 (Poliovirus 1) was over 100 µM and the EC50 (Yellow fever virus) was at least 100 µM.
With `CN1C=C(/N=N/c2ccc(F)c(C(F)(F)F)c2)CCC1` the Activity [1] was “inactive”, the Activity (Vaccinia virus) was “inactive” and the EC50 [2] was over 100 µM. The CC50 at 96 h [3] was 70 µM, the CC50 at 96 h [4] was over 100 µM and the EC50 (Coxsackievirus B2) was 35 µM. For the same molecule, the CC50 at 96 h [5] was 80 µM, the EC50 [6] was over 70 µM and the CC50 at 96 h [7] was over 100 µM. For the same molecule, the Activity [8] was “inactive”, the EC50 (Poliovirus 1) was over 70 µM and the EC50 (Yellow fever virus) was over 80 µM.
For `CN1C=C(/N=N/c2cccc3ccccc23)CCC1`, the Activity [1] was “inactive”, the Activity (Vaccinia virus) was “inactive” and the EC50 [2] was 5 µM. For the same molecule, the CC50 at 96 h [3] was at least 100 µM, the CC50 at 96 h [4] was over 100 µM and the EC50 (Coxsackievirus B2) was 76 µM. The CC50 at 96 h [5] was over 100 µM, the EC50 [6] was over 100 µM and the CC50 at 96 h [7] was over 100 µM. The Activity [8] was “inactive”, the EC50 (Poliovirus 1) was over 100 µM and the EC50 (Yellow fever virus) was over 100 µM.
With `CN1CCC/C1=C\N=N\c1ccc(Br)c(C(F)(F)F)c1` the Activity [1] was “inactive”, the Activity (Vaccinia virus) was “inactive” and the EC50 [2] was 46 µM. It also gave a CC50 at 96 h [3] of at least 100 µM, a CC50 at 96 h [4] of 24 µM and an EC50 (Coxsackievirus B2) of 100 µM. The CC50 at 96 h [5] was over 100 µM, the EC50 [6] was over 100 µM and the CC50 at 96 h [7] was over 100 µM. For the same molecule, the Activity [8] was “inactive”, the EC50 (Poliovirus 1) was 60 µM and the EC50 (Yellow fever virus) was over 100 µM.
For `Clc1ccc(/N=N/C=C2\CCCN2Cc2ccccc2)cc1`, the Activity [1] was “inactive”, the Activity (Vaccinia virus) was “inactive” and the EC50 [2] was over 18 µM. The CC50 at 96 h [3] was 70 µM, the CC50 at 96 h [4] was 17 µM and the EC50 (Coxsackievirus B2) was 23 µM. It also gave a CC50 at 96 h [5] of 20 µM, an EC50 [6] of over 70 µM and a CC50 at 96 h [7] of 18 µM. For the same molecule, the Activity [8] was “inactive”, the EC50 (Poliovirus 1) was over 70 µM and the EC50 (Yellow fever virus) was over 20 µM.
For `CN1C=C(/N=N/c2cccc([N+](=O)[O-])c2)CCC1`, the Activity [1] was “inactive”, the Activity (Vaccinia virus) was “inactive” and the EC50 [2] was 0.8 µM. For the same molecule, the CC50 at 96 h [3] was over 100 µM, the CC50 at 96 h [4] was over 100 µM and the EC50 (Coxsackievirus B2) was over 100 µM. It also gave a CC50 at 96 h [5] of 95 µM, an EC50 [6] of over 100 µM and a CC50 at 96 h [7] of over 100 µM. The Activity [8] was “inactive”, the EC50 (Poliovirus 1) was over 100 µM and the EC50 (Yellow fever virus) was over 95 µM.
For `FC(F)(F)c1cc(/N=N\C2=C3CCCCN3CCC2)cc(C(F)(F)F)c1`, the Activity [1] was “inactive”, the Activity (Vaccinia virus) was “inactive” and the EC50 [2] was over 31 µM. For the same molecule, the CC50 at 96 h [3] was 100 µM, the CC50 at 96 h [4] was 34 µM and the EC50 (Coxsackievirus B2) was 41 µM. For the same molecule, the CC50 at 96 h [5] was 19 µM, the EC50 [6] was over 100 µM and the CC50 at 96 h [7] was 31 µM. For the same molecule, the Activity [8] was “inactive”, the EC50 (Poliovirus 1) was over 100 µM and the EC50 (Yellow fever virus) was over 19 µM.
In the case of `c1ccc2c(N=NC3=C4CCCN4CCC3)nncc2c1`, the Activity [1] is reported as “inactive”, the Activity (Vaccinia virus) is reported as “inactive” and the EC50 [2] is reported as over 100 µM. It also gave a CC50 at 96 h [3] of over 100 µM, a CC50 at 96 h [4] of 52 µM and an EC50 (Coxsackievirus B2) of over 100 µM. The CC50 at 96 h [5] was over 100 µM, the EC50 [6] was 7 µM and the CC50 at 96 h [7] was over 100 µM. For the same molecule, the Activity [8] was “inactive”, the EC50 (Poliovirus 1) was over 100 µM and the EC50 (Yellow fever virus) was over 100 µM.
For `C(=C\N1CCN(c2ccccn2)CC1)/N=N/c1ccccc1`, the Activity [1] was “inactive”, the Activity (Vaccinia virus) was “inactive” and the EC50 [2] was over 100 µM. It also gave a CC50 at 96 h [3] of 22 µM, a CC50 at 96 h [4] of 19 µM and an EC50 (Coxsackievirus B2) of 6 µM. The CC50 at 96 h [5] was 75 µM, the EC50 [6] was 7 µM and the CC50 at 96 h [7] was at least 100 µM. For the same molecule, the Activity [8] was “inactive”, the EC50 (Poliovirus 1) was over 22 µM and the EC50 (Yellow fever virus) was over 75 µM.
In the case of `FC(F)(F)c1cc(/N=N/C2=CN(Cc3ccccc3)CCC2)ccc1Cl`, the Activity [1] is reported as “inactive”, the Activity (Vaccinia virus) is reported as “inactive” and the EC50 [2] is reported as at least 28 µM. For the same molecule, the CC50 at 96 h [3] was 48 µM, the CC50 at 96 h [4] was 43 µM and the EC50 (Coxsackievirus B2) was 4 µM. For the same molecule, the CC50 at 96 h [5] was 32 µM, the EC50 [6] was over 48 µM and the CC50 at 96 h [7] was 28 µM. The Activity [8] was “inactive”, the EC50 (Poliovirus 1) was over 48 µM and the EC50 (Yellow fever virus) was 22 µM.
